From ChEMBL document CHEMBL1135280, “Synthesis and pharmacological evaluation of 6-piperidino- and 6-piperazinoalkyl-2(3H)-benzothiazolones as mixed sigma/5-HT(1A) ligands” (Bioorg Med Chem Lett, 2002)
Blank lines part the entries; values can stand above or below the compound they belong to.

Columns and labels:
[1] = target: T1, 5-hydroxytryptamine receptor 1A (Rattus norvegicus, UniProt P19327); assay: Displacement of […] membrane 5-hydroxytryptamine 1A receptor
T1 sequence (P19327 whole entry): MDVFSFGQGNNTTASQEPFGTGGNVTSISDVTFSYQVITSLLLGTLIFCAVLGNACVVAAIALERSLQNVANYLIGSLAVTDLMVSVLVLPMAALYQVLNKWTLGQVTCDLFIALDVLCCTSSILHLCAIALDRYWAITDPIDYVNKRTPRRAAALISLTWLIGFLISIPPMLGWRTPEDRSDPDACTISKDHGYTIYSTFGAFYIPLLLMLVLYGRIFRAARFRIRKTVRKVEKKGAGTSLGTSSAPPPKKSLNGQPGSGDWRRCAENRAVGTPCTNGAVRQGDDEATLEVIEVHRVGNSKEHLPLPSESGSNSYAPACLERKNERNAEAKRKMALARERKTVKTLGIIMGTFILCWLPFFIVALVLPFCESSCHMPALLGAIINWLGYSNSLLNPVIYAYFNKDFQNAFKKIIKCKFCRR
Outline: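 Radioligand displacement on rat brain membranes, run by an external laboratory. [3H]prazosin and [3H]ketanserin were used with cortex, and [3H]-8-OH-DPAT with hippocampus.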

[2] = target: D(2) dopamine receptor (Rattus norvegicus, UniProt P61169); assay: Displacement of [3H]- raclopride from rat striatum Dopamine receptor D2
Chain of D(2) dopamine receptor (P61169 whole entry): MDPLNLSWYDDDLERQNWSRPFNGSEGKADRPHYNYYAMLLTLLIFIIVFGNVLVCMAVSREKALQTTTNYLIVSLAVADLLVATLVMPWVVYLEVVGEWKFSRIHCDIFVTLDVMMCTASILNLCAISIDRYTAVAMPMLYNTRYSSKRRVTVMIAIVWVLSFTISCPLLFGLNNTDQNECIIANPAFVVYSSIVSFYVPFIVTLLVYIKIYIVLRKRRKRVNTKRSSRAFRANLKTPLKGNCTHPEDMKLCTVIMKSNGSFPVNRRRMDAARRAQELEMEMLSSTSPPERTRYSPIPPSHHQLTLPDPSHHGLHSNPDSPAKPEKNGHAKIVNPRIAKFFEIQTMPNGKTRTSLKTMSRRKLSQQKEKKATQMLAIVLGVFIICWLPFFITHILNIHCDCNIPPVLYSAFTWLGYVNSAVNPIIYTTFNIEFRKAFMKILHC

[3] = target: Histamine H1 receptor (Rattus norvegicus, UniProt P31390); assay: Displacement of [3H]- pyrilamine from rat brain membrane Histamine H1 receptor
Chain of Histamine H1 receptor (P31390 whole entry): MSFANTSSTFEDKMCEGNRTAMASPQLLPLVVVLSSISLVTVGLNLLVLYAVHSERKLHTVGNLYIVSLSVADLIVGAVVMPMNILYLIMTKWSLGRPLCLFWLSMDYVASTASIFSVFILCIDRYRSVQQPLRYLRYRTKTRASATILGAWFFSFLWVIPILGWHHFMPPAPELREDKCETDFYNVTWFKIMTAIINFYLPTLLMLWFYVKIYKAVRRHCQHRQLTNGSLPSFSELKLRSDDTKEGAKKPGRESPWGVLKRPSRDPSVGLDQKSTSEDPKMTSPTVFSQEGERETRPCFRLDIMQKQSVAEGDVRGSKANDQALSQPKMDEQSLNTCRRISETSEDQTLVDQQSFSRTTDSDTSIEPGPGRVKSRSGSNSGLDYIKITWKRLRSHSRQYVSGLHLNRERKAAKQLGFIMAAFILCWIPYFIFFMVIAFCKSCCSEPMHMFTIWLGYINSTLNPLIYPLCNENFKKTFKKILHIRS

[4] = target: T2, Muscarinic acetylcholine receptor M1 (Rattus norvegicus, UniProt P08482); assay: In vitro binding affinity towards Muscarinic acetylcholine receptor M1 by displacing [3H]- telenzepine from rat brain membrane
T2 sequence (P08482 whole entry): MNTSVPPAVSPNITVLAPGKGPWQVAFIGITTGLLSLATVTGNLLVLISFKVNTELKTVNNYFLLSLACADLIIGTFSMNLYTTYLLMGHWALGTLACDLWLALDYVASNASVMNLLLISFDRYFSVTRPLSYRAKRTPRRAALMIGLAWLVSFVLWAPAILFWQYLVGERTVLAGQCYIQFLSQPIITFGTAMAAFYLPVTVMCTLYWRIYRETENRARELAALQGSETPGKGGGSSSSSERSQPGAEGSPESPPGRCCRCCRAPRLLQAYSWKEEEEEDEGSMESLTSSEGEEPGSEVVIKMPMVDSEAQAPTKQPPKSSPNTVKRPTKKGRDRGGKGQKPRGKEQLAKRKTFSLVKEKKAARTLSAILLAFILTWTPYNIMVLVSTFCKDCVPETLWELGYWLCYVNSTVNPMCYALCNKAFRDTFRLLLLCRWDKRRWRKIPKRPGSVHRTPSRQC

[5] = target: Sigma 2 receptor; assay: In vitro binding affinity towards Sigma opioid receptor type 2 by using [3H]- DTG in the presence of 1 uM (+)- pentazocine
[6] = target: T3, Sigma non-opioid intracellular receptor 1 (Homo sapiens, UniProt Q99720); assay: In vitro binding affinity towards Sigma opioid receptor type 1 by using [3H]- (+)-pentazocine as radioligand
T3 sequence (Q99720 whole entry): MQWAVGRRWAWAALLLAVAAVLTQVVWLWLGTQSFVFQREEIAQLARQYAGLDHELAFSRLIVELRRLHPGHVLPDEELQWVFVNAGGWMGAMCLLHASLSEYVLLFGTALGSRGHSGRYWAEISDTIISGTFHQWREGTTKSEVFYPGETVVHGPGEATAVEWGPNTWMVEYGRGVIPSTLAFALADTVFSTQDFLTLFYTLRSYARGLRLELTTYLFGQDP

[7] = target: T3, Sigma non-opioid intracellular receptor 1; assay: In vitro binding affinity for Sigma opioid receptor by displacement of [3H]DTG
[8] = target: T3, Sigma non-opioid intracellular receptor 1; assay: Binding affinity ratio between Sigma opioid receptor type 1 and Sigma opioid receptor type 2
Outline: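 Selectivity ratio of σ1 to σ2 affinity, determined only for compounds with high affinity at sigma sites. σ1 affinity was measured with (+)-pentazocine and σ2 affinity with DTG as radioligands.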

[9] = species on record: Rattus norvegicus; assay: In vitro binding affinity ratio between Sigma opioid receptor and 5-hydroxytryptamine 1A receptor
[10] = Binding affinity ratio towards sigma receptor compared to the 5-hydroxytryptamine 1A receptor
[11] = target: T2, Muscarinic acetylcholine receptor M1; assay: In vitro binding affinity towards Muscarinic acetylcholine receptor M1 by displacing [3H]- telenzepine from rat brain membrane

SMILES: Cn1c(=O)sc2cc(CCN3CCC(c4ccccc4)CC3)ccc21
Ki [1]: 4 nM | Ki [2]: 1000 nM | Ki [3]: 20 nM | Ki [4]: 1000 nM | Ratio [8]: 10 | Ratio [9]: 0.5 | Ki [6]: 20 nM | Ki [7]: 2 nM

SMILES: Cn1c(=O)sc2cc(CCCCN3CCN(Cc4ccc(Cl)c(Cl)c4)CC3)ccc21
Ki [1]: 300 nM | Ki [2]: 100 nM | Ki [3]: 9 nM | Ki [4]: 500 nM | Ratio [8]: 70 | Ratio [9]: 0.006 | Ki [6]: 139 nM | Ki [7]: 2 nM

SMILES: Cn1c(=O)sc2cc(CCN3CCC(Cc4ccccc4)CC3)ccc21
Ki [1]: 4 nM | Ki [2]: > 100 nM | Ki [3]: 3 nM | Ki [4]: 100 nM | Ratio [10]: 1.25 | Ki [7]: 5 nM

SMILES: C[C@@H]1CN(CCc2ccc3c(c2)sc(=O)n3C)C[C@H](C)N1
Ki [1]: > 10000 nM | Ki [2]: > 10000 nM | Ki [3]: 20000 nM | Ki [4]: > 10000 nM | Ratio [10]: < 0.2 | Ki [7]: 2000 nM

SMILES: C[C@@H]1CN(CCCCc2ccc3c(c2)sc(=O)n3C)C[C@H](C)N1
Ki [1]: > 100000 nM | Ki [2]: > 100000 nM | Ki [3]: > 100000 nM | Ki [4]: > 100000 nM | Ratio [10]: < 0.001 | Ki [7]: 100 nM

The remaining compounds from weak to strong by Ki [1], led by results:

Ki [1]: 200 nM | Ki [2]: 100 nM | Ki [3]: < 100 nM | Ki [4]: < 10000 nM | Ratio [10]: 0.04 | Ki [7]: 9 nM
SMILES: Cn1c(=O)sc2cc(CCCCN3CCN(Cc4ccc(Cl)cc4Cl)CC3)ccc21

Ki [1]: 100 nM | Ki [2]: 100 nM | Ki [3]: 10 nM | Ratio [10]: 0.08 | Ki [7]: 8 nM
SMILES: Cn1c(=O)sc2cc(CCN3CCN(Cc4ccc(Cl)cc4Cl)CC3)ccc21

Ki [1]: 40 nM | Ki [2]: 10000 nM | Ki [3]: < 100 nM | Ki [4]: 10000 nM | Ki [5]: 2 nM | Ki [6]: 37.2 nM | Ki [7]: 2 nM
SMILES: Cn1c(=O)sc2cc(CCCCN3CCN(Cc4ccccc4)CC3)ccc21

Ki [1]: 30 nM | Ki [2]: > 10000 nM | Ki [3]: 7 nM | Ki [4]: 500 nM | Ratio [10]: 0.1 | Ki [7]: 3 nM
SMILES: Cn1c(=O)sc2cc(CCN3CCN(Cc4ccccc4)CC3)ccc21

Ki [1]: 30 nM | Ki [2]: 200 nM | Ki [3]: 40 nM | Ki [4]: 1000 nM | Ratio [10]: 0.17 | Ki [7]: 5 nM
SMILES: Cn1c(=O)sc2cc(CCN3CCN(Cc4ccc(Cl)c(Cl)c4)CC3)ccc21

Ki [1]: 30 nM | Ki [2]: 100 nM | Ki [3]: 9 nM | Ratio [10]: 0.17 | Ki [7]: 5 nM | Ki [11]: 200 nM
SMILES: Cn1c(=O)sc2cc(CCCCN3CCC(Cc4ccccc4)CC3)ccc21

Ki [1]: 10 nM | Ki [2]: 30 nM | Ki [3]: 6000 nM | Ratio [10]: 0.3 | Ki [7]: 3 nM
SMILES: Cn1c(=O)sc2cc(CCCCN3CCC(c4ccccc4)CC3)ccc21
